Measurements reported in ChEMBL document CHEMBL3797186, “Single Residue Substitutions That Confer Voltage-Gated Sodium Ion Channel Subtype Selectivity in the NaV1.7 Inhibitory Peptide GpTx-1” (J Med Chem, 2016).
Positions of bridges follow the written chain, without caps; N, C: chain ends. Non-standard residues stand in square brackets, D forms with d. Residues, ends and D or L forms follow the SMILES beside them. Ala(indol-2-yl) = N[C@@H](Cc1cc2ccccc2[nH]1)C(=O)O; 1Nal = N[C@@H](Cc1cccc2ccccc12)C(=O)O

Legend:
Assay type in all cases: cell-based
[1] = target: T1, Sodium channel protein type 5 subunit alpha (Homo sapiens, UniProt Q14524); test: Inhibition of human Nav1.5 expressed in HEK293 cells assessed as inward peak current by ion-works quattro patch clamp electrophysiology method
How it was run: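 Stable HEK293 line expressing human NaV1.5, recorded by population patch clamp on the IonWorks Quattro.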

[2] = target: T2, Sodium channel protein type 9 subunit alpha (Homo sapiens, UniProt Q15858); test: Inhibition of human Nav1.7 expressed in HEK293 cells assessed as inward peak current by ion-works quattro patch clamp electrophysiology method
[3] = target: T2, Sodium channel protein type 9 subunit alpha; test: Inhibition of human Nav1.7 expressed in HEK293 cells by whole cell patch clamp electrophysiology method
[4] = target: T1, Sodium channel protein type 5 subunit alpha; test: Inhibition of human Nav1.5 expressed in HEK293 cells by whole cell patch clamp electrophysiology method
How it was run: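 Stable HEK293 line expressing human NaV1.5, recorded on the PatchXpress 7000A. Percent inhibition versus concentration was pooled from at least 10 cells, with two to three points per concentration. The pooled set was fitted with a four-parameter Hill equation to give a single IC50 curve.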

T1 sequence (Q14524 whole entry): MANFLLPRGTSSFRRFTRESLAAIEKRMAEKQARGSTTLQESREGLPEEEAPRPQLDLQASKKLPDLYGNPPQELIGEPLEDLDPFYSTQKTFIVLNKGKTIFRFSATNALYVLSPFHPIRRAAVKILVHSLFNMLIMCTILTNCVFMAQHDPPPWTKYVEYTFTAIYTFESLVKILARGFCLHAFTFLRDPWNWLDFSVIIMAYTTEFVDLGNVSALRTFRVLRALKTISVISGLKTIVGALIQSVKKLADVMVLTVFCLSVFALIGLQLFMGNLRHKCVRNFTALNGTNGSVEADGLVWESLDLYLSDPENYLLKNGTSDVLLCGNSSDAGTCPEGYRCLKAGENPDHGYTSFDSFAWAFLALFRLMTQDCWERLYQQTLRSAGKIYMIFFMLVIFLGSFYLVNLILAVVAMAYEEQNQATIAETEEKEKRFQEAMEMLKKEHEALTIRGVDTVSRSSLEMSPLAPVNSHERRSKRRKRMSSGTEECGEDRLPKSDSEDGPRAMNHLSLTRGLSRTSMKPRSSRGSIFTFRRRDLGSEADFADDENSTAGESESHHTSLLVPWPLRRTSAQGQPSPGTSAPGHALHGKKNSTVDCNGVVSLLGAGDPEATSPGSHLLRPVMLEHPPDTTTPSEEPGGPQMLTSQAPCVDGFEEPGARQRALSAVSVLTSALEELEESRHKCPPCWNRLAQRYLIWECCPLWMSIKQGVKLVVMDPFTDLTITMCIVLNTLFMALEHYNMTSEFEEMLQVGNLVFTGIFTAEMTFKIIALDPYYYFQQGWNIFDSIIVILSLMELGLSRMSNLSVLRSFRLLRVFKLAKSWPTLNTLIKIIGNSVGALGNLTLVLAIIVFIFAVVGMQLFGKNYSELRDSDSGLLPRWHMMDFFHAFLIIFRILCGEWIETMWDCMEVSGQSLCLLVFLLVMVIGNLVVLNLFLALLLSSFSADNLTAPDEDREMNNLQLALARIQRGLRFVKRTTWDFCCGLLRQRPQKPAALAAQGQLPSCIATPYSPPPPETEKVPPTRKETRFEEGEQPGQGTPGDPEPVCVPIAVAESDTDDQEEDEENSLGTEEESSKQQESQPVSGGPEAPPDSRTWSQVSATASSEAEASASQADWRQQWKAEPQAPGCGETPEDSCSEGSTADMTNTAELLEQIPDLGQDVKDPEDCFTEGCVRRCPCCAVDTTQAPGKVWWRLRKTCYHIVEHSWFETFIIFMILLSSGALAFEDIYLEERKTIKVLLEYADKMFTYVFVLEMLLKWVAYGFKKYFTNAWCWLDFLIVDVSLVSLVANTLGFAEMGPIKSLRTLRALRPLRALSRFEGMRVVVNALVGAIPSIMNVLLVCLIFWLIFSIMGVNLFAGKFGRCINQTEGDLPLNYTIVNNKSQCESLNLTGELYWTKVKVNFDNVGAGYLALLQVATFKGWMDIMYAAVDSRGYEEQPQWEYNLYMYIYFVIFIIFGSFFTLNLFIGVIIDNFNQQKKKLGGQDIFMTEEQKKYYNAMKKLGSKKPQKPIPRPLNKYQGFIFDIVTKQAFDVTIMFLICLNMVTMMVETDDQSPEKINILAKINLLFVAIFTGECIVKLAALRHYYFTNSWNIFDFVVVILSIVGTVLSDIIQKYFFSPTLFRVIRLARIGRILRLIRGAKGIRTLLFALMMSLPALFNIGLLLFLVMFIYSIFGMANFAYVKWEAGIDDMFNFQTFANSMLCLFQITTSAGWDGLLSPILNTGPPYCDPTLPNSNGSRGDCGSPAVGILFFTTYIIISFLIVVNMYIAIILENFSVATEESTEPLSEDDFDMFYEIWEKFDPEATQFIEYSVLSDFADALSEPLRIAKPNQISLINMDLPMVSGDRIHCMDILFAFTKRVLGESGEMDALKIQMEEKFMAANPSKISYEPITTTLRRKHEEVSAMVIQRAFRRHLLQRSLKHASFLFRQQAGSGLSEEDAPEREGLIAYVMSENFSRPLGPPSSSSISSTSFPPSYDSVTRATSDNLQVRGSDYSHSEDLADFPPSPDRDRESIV
T2 sequence (Q15858 whole entry): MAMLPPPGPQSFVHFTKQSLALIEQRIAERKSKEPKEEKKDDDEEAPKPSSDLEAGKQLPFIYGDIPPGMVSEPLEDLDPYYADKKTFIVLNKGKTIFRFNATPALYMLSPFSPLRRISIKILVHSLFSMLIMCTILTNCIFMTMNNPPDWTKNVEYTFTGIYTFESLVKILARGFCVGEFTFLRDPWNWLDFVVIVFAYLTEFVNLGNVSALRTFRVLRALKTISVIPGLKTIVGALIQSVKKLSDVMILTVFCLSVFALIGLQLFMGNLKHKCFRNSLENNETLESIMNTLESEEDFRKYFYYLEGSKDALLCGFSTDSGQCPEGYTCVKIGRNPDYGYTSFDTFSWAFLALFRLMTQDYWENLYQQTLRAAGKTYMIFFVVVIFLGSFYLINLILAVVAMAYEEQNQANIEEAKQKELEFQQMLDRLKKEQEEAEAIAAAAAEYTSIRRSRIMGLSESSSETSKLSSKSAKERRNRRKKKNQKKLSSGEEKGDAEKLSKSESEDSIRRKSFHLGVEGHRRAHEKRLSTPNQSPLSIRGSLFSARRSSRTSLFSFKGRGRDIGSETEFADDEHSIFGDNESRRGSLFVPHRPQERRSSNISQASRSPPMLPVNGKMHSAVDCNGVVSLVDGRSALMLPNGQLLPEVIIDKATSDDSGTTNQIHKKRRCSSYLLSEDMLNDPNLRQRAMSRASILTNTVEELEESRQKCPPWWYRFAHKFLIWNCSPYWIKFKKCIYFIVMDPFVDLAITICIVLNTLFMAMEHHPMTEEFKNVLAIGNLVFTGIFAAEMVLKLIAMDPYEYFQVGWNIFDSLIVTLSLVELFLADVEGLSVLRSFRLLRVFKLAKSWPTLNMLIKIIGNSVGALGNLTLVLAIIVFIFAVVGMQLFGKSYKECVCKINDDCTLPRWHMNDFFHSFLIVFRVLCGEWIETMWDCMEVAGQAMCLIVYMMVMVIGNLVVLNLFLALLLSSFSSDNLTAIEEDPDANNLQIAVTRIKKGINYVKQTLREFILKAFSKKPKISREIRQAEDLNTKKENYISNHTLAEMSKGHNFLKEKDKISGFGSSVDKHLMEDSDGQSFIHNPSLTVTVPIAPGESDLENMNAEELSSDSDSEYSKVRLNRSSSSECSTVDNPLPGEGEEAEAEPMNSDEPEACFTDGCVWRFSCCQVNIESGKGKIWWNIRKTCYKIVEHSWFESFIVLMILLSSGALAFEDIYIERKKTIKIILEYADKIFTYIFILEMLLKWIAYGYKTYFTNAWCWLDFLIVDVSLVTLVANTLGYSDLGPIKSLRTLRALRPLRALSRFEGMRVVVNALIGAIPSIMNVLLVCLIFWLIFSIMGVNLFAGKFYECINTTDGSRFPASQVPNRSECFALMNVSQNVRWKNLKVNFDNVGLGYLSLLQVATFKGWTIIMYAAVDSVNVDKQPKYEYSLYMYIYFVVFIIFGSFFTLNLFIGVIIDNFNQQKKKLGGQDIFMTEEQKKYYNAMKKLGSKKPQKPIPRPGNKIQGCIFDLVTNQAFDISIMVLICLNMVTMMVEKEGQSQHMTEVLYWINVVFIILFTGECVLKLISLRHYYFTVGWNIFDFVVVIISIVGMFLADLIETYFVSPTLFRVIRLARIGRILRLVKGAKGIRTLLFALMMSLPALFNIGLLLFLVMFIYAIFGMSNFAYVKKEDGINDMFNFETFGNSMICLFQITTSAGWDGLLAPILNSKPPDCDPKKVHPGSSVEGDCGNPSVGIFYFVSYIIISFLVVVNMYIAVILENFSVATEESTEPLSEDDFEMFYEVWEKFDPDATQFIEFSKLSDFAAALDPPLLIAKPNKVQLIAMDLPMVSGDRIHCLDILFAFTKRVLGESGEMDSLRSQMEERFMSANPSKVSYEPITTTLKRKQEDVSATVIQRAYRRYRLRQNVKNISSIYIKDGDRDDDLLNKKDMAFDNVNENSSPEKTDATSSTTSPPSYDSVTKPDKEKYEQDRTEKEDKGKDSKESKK

SMILES	IC50 [1]	IC50 [2]	IC50 [3]	IC50 [4]
CC[C@H](C)[C@@H]1NC(=O)[C@@H]2CSSC[C@@H]3NC(=O)[C@H](C(C)C)NC(=O)[C@H](CC(C)C)NC(=O)[C@H](CC(N)=O)NC(=O)[C@@H]4CCCN4C(=O)[C@H](Cc4cc5ccccc5[nH]4)NC(=O)[C@H](CSSC[C@H](NC(=O)[C@@H](N)CC(=O)O)C(=O)N[C@@H](CC(C)C)C(=O)NCC(=O)N[C@@H](Cc4ccccc4)C(=O)N[C@@H](CCSC)C(=O)N[C@@H](CCCNC(=N)N)C(=O)N[C@@H](CCCCN)C(=O)N2)NC(=O)[C@H](CSSC[C@@H](C(=O)N[C@@H](CCCCN)C(=O)N[C@@H](Cc2ccc(O)cc2)C(=O)N[C@H](C(=O)N[C@@H](Cc2ccccc2)C(N)=O)C(C)C)NC(=O)[C@H](Cc2c[nH]c4ccccc24)NC(=O)[C@H](CCCCN)NC(=O)[C@H](Cc2cnc[nH]2)NC(=O)[C@H]([C@@H](C)O)NC(=O)[C@H](CCCNC(=N)N)NC(=O)[C@H](CO)NC3=O)NC(=O)[C@H](CCCCN)NC(=O)[C@H](CC(=O)O)NC(=O)[C@H](CC(N)=O)NC(=O)[C@H](CC(=O)O)NC(=O)[C@@H]2CCCN2C1=O (H-DCLGFMRKCIPDNDKCC[Ala(indol-2-yl)]PNLVCSRTHKWCKYVF-NH2; disulfide 2-17, 9-23, 16-30)	> 5 µM	180 nM	18 nM	> 10000 nM
CC[C@H](C)[C@@H]1NC(=O)[C@@H]2CSSC[C@@H]3NC(=O)[C@H](C(C)C)NC(=O)[C@H](CC(C)C)NC(=O)[C@H](CC(N)=O)NC(=O)[C@@H]4CCCN4C(=O)[C@H](CCCNC(=N)N)NC(=O)[C@H](CSSC[C@H](NC(=O)[C@@H](N)CC(=O)O)C(=O)N[C@@H](CC(C)C)C(=O)NCC(=O)N[C@@H](Cc4ccccc4)C(=O)N[C@@H](CCSC)C(=O)N[C@@H](CCCNC(=N)N)C(=O)N[C@@H](CCCCN)C(=O)N2)NC(=O)[C@H](CSSC[C@@H](C(=O)N[C@@H](CCCCN)C(=O)N[C@@H](Cc2ccc(O)cc2)C(=O)N[C@H](C(=O)N[C@@H](Cc2cccc4ccccc24)C(N)=O)C(C)C)NC(=O)[C@H](Cc2c[nH]c4ccccc24)NC(=O)[C@H](CCCCN)NC(=O)[C@H](Cc2cnc[nH]2)NC(=O)[C@H]([C@@H](C)O)NC(=O)[C@H](CCCNC(=N)N)NC(=O)[C@H](CO)NC3=O)NC(=O)[C@H](CCCCN)NC(=O)[C@H](CC(=O)O)NC(=O)[C@H](CC(N)=O)NC(=O)[C@H](CC(=O)O)NC(=O)[C@@H]2CCCN2C1=O (H-DCLGFMRKCIPDNDKCCRPNLVCSRTHKWCKYV[1Nal]-NH2; disulfide 2-17, 9-23, 16-30)	> 5 µM	40 nM	5 nM	1800 nM
